From ChEMBL document CHEMBL2412956, “Synthesis and biological activity evaluation of 5-pyrazoline substituted 4-thiazolidinones” (Eur J Med Chem, 2013)

Tests used:
Format in all cases: functional
LOX IMVI [1] = assay: Cytotoxicity against human LOXIMVI cells assessed as cell growth at 10 uM after 48 hrs by SRB assay relative to control; conditions: read-out: Activity
How it was run: (§1)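 This was the NCI primary screen, with compound added once at 10⁻⁵ M and cultures incubated for 48 h. The endpoint was sulforhodamine B protein staining. Results are expressed as percent growth of treated cells relative to untreated control cells.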

RPMI-8226 [2] = assay: Cytotoxicity against human RPMI8226 cells assessed as cell growth at 10 uM after 48 hrs by SRB assay relative to control; conditions: RPMI-8226, 48 h, read-out: Activity; how it was run: as §1
K562 [3] = assay: Cytotoxicity against human K562 cells assessed as cell growth at 10 uM after 48 hrs by SRB assay relative to control; conditions: K562, 48 h, read-out: Activity; how it was run: as §1
SR [4] = assay: Cytotoxicity against human SR cells assessed as cell growth at 10 uM after 48 hrs by SRB assay relative to control; conditions: read-out: Activity
How it was run: (§2)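 Single-dose NCI screen: compound at 10⁻⁵ M added to tumor cell cultures and incubated for 48 h. The SRB protein-binding dye end point was read spectrophotometrically. Results are percent growth of treated cells relative to untreated controls.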

KM12 [5] = assay: Cytotoxicity against human KM12 cells after 48 hrs by SRB assay; conditions: KM12, 48 h
How it was run: (§3)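 This was the NCI 60-cell-line five-dose screen, using 10-fold dilutions from 100 to 0.01 μM and continuous 48-h exposure. Growth was read by sulforhodamine B protein staining relative to time-zero and untreated controls. […] Where an endpoint was not reached, the value was given as beyond the range tested.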

HCT-116 = assay: Cytotoxicity against human HCT116 cells after 48 hrs by SRB assay; conditions: HCT-116, 48 h; how it was run: as §3
NCI-H460 = assay: Cytotoxicity against human NCI-H460 cells after 48 hrs by SRB assay; conditions: NCI-H460, 48 h; how it was run: as §3
HOP-62 = assay: Cytotoxicity against human HOP62 cells after 48 hrs by SRB assay; conditions: HOP-62, 48 h; how it was run: as §3
K562 [6] = assay: Cytotoxicity against human K562 cells after 48 hrs by SRB assay; conditions: K562, 48 h; how it was run: as §3
HL-60(TB) [7] = assay: Cytotoxicity against human HL-60(TB) cells after 48 hrs by SRB assay; conditions: HL-60, 48 h; how it was run: as §3
SR [8] = assay: Cytotoxicity against human SR cells after 48 hrs by SRB assay
How it was run: (§4)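 NCI 60-cell-line panel, five 10-fold concentrations from 100 μM to 0.01 μM (10⁻⁴ to 10⁻⁸ M) with 48-h continuous exposure. Growth was read by SRB protein staining against time-zero and untreated controls. […] Values beyond the tested range are expressed as greater or less than the limit.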

RPMI-8226 [9] = assay: Cytotoxicity against human RPMI8226 cells after 48 hrs by SRB assay; conditions: RPMI-8226, 48 h; how it was run: as §3
CCRF-CEM [10] = assay: Cytotoxicity against human CCRF-CEM cells after 48 hrs by SRB assay; how it was run: as §3
T47D = assay: Cytotoxicity against human T47D cells assessed as cell growth at 10 uM after 48 hrs by SRB assay relative to control; conditions: read-out: Activity; how it was run: as §2
MCF7 = assay: Cytotoxicity against human MCF7 cells assessed as cell growth at 10 uM after 48 hrs by SRB assay relative to control; conditions: MCF7, 48 h, read-out: Activity; how it was run: as §1
RXF 393 = assay: Cytotoxicity against human RXF393 cells assessed as cell growth at 10 uM after 48 hrs by SRB assay relative to control; conditions: RXF 393, 48 h, read-out: Activity; how it was run: as §1
PC-3 [11] = assay: Cytotoxicity against human PC3 cells assessed as cell growth at 10 uM after 48 hrs by SRB assay relative to control; conditions: PC-3, 48 h, read-out: Activity; how it was run: as §1
OVCAR-3 [12] = assay: Cytotoxicity against human OVCAR3 cells assessed as cell growth at 10 uM after 48 hrs by SRB assay relative to control; conditions: OVCAR-3, 48 h, read-out: Activity; how it was run: as §1
SF-295 [13] = assay: Cytotoxicity against human SF295 cells assessed as cell growth at 10 uM after 48 hrs by SRB assay relative to control; conditions: SF-295, 48 h, read-out: Activity; how it was run: as §1
KM12 [14] = assay: Cytotoxicity against human KM12 cells assessed as cell growth at 10 uM after 48 hrs by SRB assay relative to control; conditions: KM12, 48 h, read-out: Activity; how it was run: as §1
MOLT-4 = assay: Cytotoxicity against human MOLT4 cells assessed as cell growth at 10 uM after 48 hrs by SRB assay relative to control; conditions: MOLT-4, 48 h, read-out: Activity; how it was run: as §1
HL-60(TB) [15] = assay: Cytotoxicity against human HL-60(TB) cells assessed as cell growth at 10 uM after 48 hrs by SRB assay relative to control; conditions: HL-60, 48 h, read-out: Activity; how it was run: as §1
CCRF-CEM [16] = assay: Cytotoxicity against human CCRF-CEM cells assessed as cell growth at 10 uM after 48 hrs by SRB assay relative to control; conditions: read-out: Activity; how it was run: as §1
HOP-92 = assay: Cytotoxicity against human HOP92 cells assessed as cell growth at 10 uM after 48 hrs by SRB assay relative to control; conditions: HOP-92, 48 h, read-out: Activity; how it was run: as §1
DU-145 = assay: Cytotoxicity against human DU145 cells after 48 hrs by SRB assay; conditions: DU-145, 48 h; how it was run: as §3
PC-3 [17] = assay: Cytotoxicity against human PC3 cells after 48 hrs by SRB assay; conditions: PC-3, 48 h; how it was run: as §3
786-0 = assay: Cytotoxicity against human 786-0 cells after 48 hrs by SRB assay; conditions: 786-0, 48 h; how it was run: as §3
OVCAR-3 [18] = assay: Cytotoxicity against human OVCAR3 cells after 48 hrs by SRB assay; conditions: OVCAR-3, 48 h; how it was run: as §3
UACC-62 = assay: Cytotoxicity against human UACC62 cells after 48 hrs by SRB assay; conditions: UACC-62, 48 h; how it was run: as §4
MDA-MB-435 = assay: Cytotoxicity against human MDA-MB-435 cells after 48 hrs by SRB assay; conditions: MDA-MB-435, 48 h; how it was run: as §3
LOX IMVI [19] = assay: Cytotoxicity against human LOXIMVI cells after 48 hrs by SRB assay; how it was run: as §3
U-251 = assay: Cytotoxicity against human U251 cells after 48 hrs by SRB assay; conditions: U-251, 48 h; how it was run: as §4
SF-295 [20] = assay: Cytotoxicity against human SF295 cells after 48 hrs by SRB assay; conditions: SF-295, 48 h; how it was run: as §3
HCT-15 = assay: Cytotoxicity against human HCT15 cells after 48 hrs by SRB assay; conditions: HCT-15, 48 h; how it was run: as §3

COc1ccc(C2CC(c3ccccc3)=NN2C(=O)/C=C2\SC(=O)NC2=O)cc1 (centres undefined)
growth at 10 µM (LOX IMVI [1]): 55.7% | growth at 10 µM (RPMI-8226 [2]): 58.9% | growth at 10 µM (K562 [3]): 58.2% | growth at 10 µM (SR [4]): 39.1%

COc1ccc(C2=NN(C(=O)/C=C3\SC(=O)NC3=O)C(c3ccccc3O)C2)cc1 (centres undefined)
GI50 (KM12 [5]): 4.76 µM | TGI (KM12 [5]): 15.3 µM | GI50 (HCT-116): 4.56 µM | TGI (HCT-116): 16.4 µM | GI50 (NCI-H460): 4.18 µM | TGI (NCI-H460): 18.7 µM | GI50 (HOP-62): 4.85 µM | TGI (HOP-62): 19.8 µM | GI50 (K562 [6]): 4.58 µM | TGI (K562 [6]): 100 µM | GI50 (HL-60(TB) [7]): 3.35 µM | TGI (HL-60(TB) [7]): 9.14 µM | GI50 (SR [8]): 2.85 µM | TGI (SR [8]): 9.02 µM | GI50 (RPMI-8226 [9]): 2.12 µM | TGI (RPMI-8226 [9]): 6.91 µM | GI50 (CCRF-CEM [10]): 2.85 µM | TGI (CCRF-CEM [10]): 11.3 µM | growth at 10 µM (T47D): 38% | growth at 10 µM (MCF7): 30.3% | growth at 10 µM (RXF 393): 31.4% | growth at 10 µM (PC-3 [11]): 33.6% | growth at 10 µM (OVCAR-3 [12]): 36.4% | growth at 10 µM (SF-295 [13]): -13.4% | growth at 10 µM (KM12 [14]): 29.9% | growth at 10 µM (MOLT-4): 16.5% | growth at 10 µM (HL-60(TB) [15]): -27.3% | growth at 10 µM (CCRF-CEM [16]): 19.5% | growth at 10 µM (K562 [3]): 33.2% | growth at 10 µM (HOP-92): 37.8% | GI50 (DU-145): 4.64 µM | TGI (DU-145): 18.4 µM | GI50 (PC-3 [17]): 4.63 µM | TGI (PC-3 [17]): 44.4 µM | GI50 (786-0): 2.96 µM | TGI (786-0): 13.5 µM | GI50 (OVCAR-3 [18]): 3.17 µM | TGI (OVCAR-3 [18]): 11 µM | GI50 (UACC-62): 2.83 µM | TGI (UACC-62): 9.28 µM | GI50 (MDA-MB-435): 3.91 µM | TGI (MDA-MB-435): 31.7 µM | GI50 (LOX IMVI [19]): 3.21 µM | TGI (LOX IMVI [19]): 17.9 µM | GI50 (U-251): 4.29 µM | TGI (U-251): 16.6 µM | GI50 (SF-295 [20]): 2.99 µM | TGI (SF-295 [20]): 10 µM | GI50 (HCT-15): 4.85 µM | TGI (HCT-15): 24.6 µM
